Data: ChEMBL document CHEMBL1129512, “Studies on the mechanism of phosphatidylinositol 3-kinase inhibition by wortmannin and related analogs” (J Med Chem, 1996)
Several values for one entry are separate records, joined by “and”; a condition that tells them apart may be missing. Identical values can stand only once.

Key:
[1] = system: Mus musculus; assay: In vivo inhibition of tumor growth in C3H Mammary model was evaluated at dose 0.50 mg/kg peroral administration; assay type: functional; settings: route oral
Procedure, shortened: (§1)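 Murine tumours were serially passaged as tumour fragments, implanted s.c. by trochar in the axillary region. Daily oral dosing began 1 day after implant, as a suspension in 2.5% emulphor EL-620 in 0.9% NaCl. There were 10 randomized mice per group. Tumours were measured by caliper the day after the last dose, with weight = length × width² × 0.5. Inhibition was 100 × (1 − mean treated/mean control weight). A group was toxic if lethality was >25%.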

[2] = system: Mus musculus; assay: In vivo inhibition of tumor growth in C3H Mammary model was evaluated at dose 1.0 mg/kg peroral administration; assay type: functional; settings: route oral; procedure, shortened: as §1
[3] = In vitro inhibitory activity against Phosphatidylinositol 3-Kinase
Procedure, shortened: (§2)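 Purified PI 3-kinase from bovine brain was used as the enzyme source. Results are reported as IC50 values.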

[4] = system: Mus musculus; assay: In vivo inhibition of tumor growth in C3H Mammary model was evaluated at dose 10 mg/kg peroral administration; assay type: functional; settings: route oral
Procedure, shortened: (§3)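 Murine C3H mammary tumour fragments were implanted subcutaneously by trochar in the axillary region, in groups of 10 randomized mice. Oral dosing started 1 day after implant, daily ×10, as a suspension in 2.5% emulphor EL-620 in 0.9% NaCl (water for one analog). Tumour weight, calculated as length×width²×0.5 from calipers, was measured the day after the last dose. Percent inhibition was calculated versus controls. Groups with >25% lethality were scored toxic.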

[5] = system: Mus musculus; assay: In vivo inhibition of tumor growth in C3H Mammary model was evaluated at dose 5.0 mg/kg peroral administration; range is 60-79%; assay type: functional; settings: route oral; procedure, shortened: as §3
[6] = Inhibition of Phosphatidylinositol 3-Kinase; procedure, shortened: as §2
[7] = system: Mus musculus; assay: IIn vivo inhibition of tumor growth in B-16 melanoma model was evaluated by inhibition of tumor growth at dose 0.75 mg/kg peroral administration; assay type: functional; settings: B16, route oral; procedure, shortened: as §1
[8] = system: Mus musculus; assay: In vivo inhibition of tumor growth B-16 melanoma model was evaluated at dose 1.50 mg/kg peroral administration; assay type: functional; settings: B16, route oral; procedure, shortened: as §1
[9] = system: Mus musculus; assay: In vivo inhibition of tumor growth in 6C3HED lymphosarcomal was evaluated at dose 0.75 mg/kg peroral administration; assay type: functional; settings: route oral; procedure, shortened: as §1
[10] = system: Mus musculus; assay: In vivo inhibition of tumor growth in 6C3HED lymphosarcomal was evaluated at dose 1.50 mg/kg peroral administration; assay type: functional; settings: route oral; procedure, shortened: as §1
[11] = system: Mus musculus; assay: In vivo inhibition of tumor growth in C-26 colon model was evaluated dose 0.75 mg/kg peroral administration; assay type: functional; settings: route oral; procedure, shortened: as §1
[12] = system: Mus musculus; assay: In vivo inhibition of tumor growth in C-26 colon model was evaluated dose 1.50 mg/kg peroral administration; assay type: functional; settings: route oral; procedure, shortened: as §1
[13] = system: Mus musculus; assay: In vivo inhibition of tumor growth in C3H Mammary model was evaluated at dose 2.50 mg/kg peroral administration; assay type: functional; settings: route oral; procedure, shortened: as §1
[14] = system: Mus musculus; assay: In vivo inhibition of tumor growth in Lewis lung model was evaluated at dose 0.75 mg/kg peroral administration; assay type: functional; settings: route oral; procedure, shortened: as §1
[15] = system: Mus musculus; assay: In vivo inhibition of tumor growth in Lewis lung model was evaluated at dose 1.50 mg/kg peroral administration; assay type: functional; settings: route oral; procedure, shortened: as §1
[16] = system: Mus musculus; assay: In vivo inhibition of tumor growth in M-5076 ovarian model was evaluated at dose 0.75 mg/kg peroral administration; assay type: functional; settings: M5076, route oral
Procedure, shortened: (§4)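 For the murine M-5076 ovarian tumour, fragments were implanted s.c. by trochar in the axilla. Daily oral dosing began 5 days after implant, as a suspension in 2.5% emulphor EL-620/0.9% NaCl. There were 10 randomized mice per group.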

[17] = system: Mus musculus; assay: In vivo inhibition of tumor growth in M-5076 ovarian model was evaluated at dose 1.50 mg/kg peroral administration; assay type: functional; settings: M5076, route oral; procedure, shortened: as §4
[18] = system: Mus musculus; assay: In vivo inhibition of tumor growth in X-5563 plasma cell myeloma model was evaluated at dose 1.25 mg/kg peroral administration; assay type: functional; settings: route oral
[19] = system: Homo sapiens; assay: In vivo inhibition of tumor growth in PANC-1 pancreatic model was evaluated at dose 0.75 mg/kg peroral administration; assay type: functional; settings: route oral
Procedure, shortened: (§5)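 Human xenograft fragments were implanted s.c. via trochar in the axillary region of mice. Daily oral dosing began 7 days after implant, as a suspension in 2.5% emulphor EL-620 in 0.9% NaCl. There were 10 randomized mice per group. Tumours were measured by caliper 5 days after the last dose, with weight = length × width² × 0.5. Inhibition was 100 × (1 − treated/control mean weight), and toxic meant lethality >25%.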

[20] = system: Homo sapiens; assay: In vivo inhibition of tumor growth in VRC5 colon model was evaluated at dose 0.75 mg/kg peroral administration; assay type: functional; settings: route oral
[21] = system: Homo sapiens; assay: In vivo inhibition of tumor growth in VRC5 colon model was evaluated at dose 1.50 mg/kg peroral administration; assay type: functional; settings: route oral
[22] = system: Homo sapiens; assay: In vivo toxicity against PI 3-Kinase in GC3 colon model was evaluated by inhibition of tumor growth at dose 0.75 mg/kg peroral administration; assay type: functional; settings: route oral; procedure, shortened: as §5
[23] = system: Homo sapiens; assay: In vivo inhibition of tumor growth IGROV1 ovarian model was evaluated at dose 0.75 mg/kg peroral administration; assay type: functional; settings: IGROV-1, route oral
Procedure, shortened: (§6)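 HC1 colon and IGROV1 ovarian xenografts were implanted s.c. as fragments by axillary trochar. Daily oral dosing started 14 days after implant, as a suspension in 2.5% emulphor EL-620/0.9% NaCl. Groups were 10 randomized mice.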

[24] = system: Homo sapiens; assay: In vivo inhibition of tumor growth MX-1 mammary model was evaluated at dose 1.50 mg/kg peroral administration; assay type: functional; settings: route oral
[25] = system: Homo sapiens; assay: In vivo inhibition of tumor growth PANC-1 pancreatic model was evaluated at dose 1.50 mg/kg peroral administration; assay type: functional; settings: route oral; procedure, shortened: as §5
[26] = system: Homo sapiens; assay: In vivo inhibition of tumor growth in BXPC-3 pancreatic model was evaluated at dose 0.75 mg/kg peroral administration; range is 60-79%; assay type: functional; settings: route oral; procedure, shortened: as §5
[27] = system: Homo sapiens; assay: In vivo inhibition of tumor growth in BXPC-3 pancreatic model was evaluated at dose 1.50 mg/kg peroral administration; assay type: functional; settings: route oral; procedure, shortened: as §5
[28] = system: Homo sapiens; assay: In vivo inhibition of tumor growth in CX-1 colon model was evaluated at dose 0.75 mg/kg peroral administration; assay type: functional; settings: route oral; procedure, shortened: as §5
[29] = system: Homo sapiens; assay: In vivo inhibition of tumor growth in CX-1 colon model was evaluated at dose 1.50 mg/kg peroral administration; assay type: functional; settings: route oral; procedure, shortened: as §5
[30] = system: Homo sapiens; assay: In vivo inhibition of tumor growth in GC3 colon model was evaluated at dose 0.38 mg/kg peroral administration; assay type: functional; settings: route oral; procedure, shortened: as §5
[31] = system: Homo sapiens; assay: In vivo inhibition of tumor growth in HC1 colon model was evaluated at dose 0.75 mg/kg peroral administration; assay type: functional; settings: route oral; procedure, shortened: as §6
[32] = system: Homo sapiens; assay: In vivo inhibition of tumor growth in HC1 colon model was evaluated at dose 1.50 mg/kg peroral administration; assay type: functional; settings: route oral; procedure, shortened: as §6
[33] = system: Homo sapiens; assay: In vivo inhibition of tumor growth in LX-1 lung model was evaluated at dose 0.38 mg/kg peroral administration; assay type: functional; settings: route oral; procedure, shortened: as §5
[34] = system: Homo sapiens; assay: In vivo inhibition of tumor growth in LX-1 lung model was evaluated at dose 0.75 mg/kg peroral administration; assay type: functional; settings: route oral; procedure, shortened: as §5
[35] = system: Homo sapiens; assay: In vivo inhibition of tumor growth in MX-1 mammary model was evaluated at dose 0.75 mg/kg peroral administration; assay type: functional; settings: route oral
[36] = system: Homo sapiens; assay: In vivo inhibition of tumor growth in PACA-2 pancreatic model was evaluated at dose 0.75 mg/kg peroral administration; assay type: functional; settings: route oral; procedure, shortened: as §5
[37] = system: Homo sapiens; assay: In vivo inhibition of tumor growth in PACA-2 pancreatic model was evaluated at dose 1.50 mg/kg peroral administration; assay type: functional; settings: route oral; procedure, shortened: as §5
[38] = system: Homo sapiens; assay: In vivo inhibition of tumor growth in IGROV1 ovarian model was evaluated at dose 1.50 mg/kg peroral administration; assay type: functional; settings: IGROV-1, route oral; procedure, shortened: as §6
[39] = system: Mus musculus; assay: In vivo inhibition of tumor growth in C3H Mammary model was evaluated at dose 1.25 mg/kg peroral administration; range is 60-79%; assay type: functional; settings: route oral; procedure, shortened: as §1

Structure (SMILES): COC[C@H]1OC(=O)c2coc3c2[C@@]1(C)C1=C(C3=O)[C@@H]2CC[C@H](O)[C@@]2(C)C[C@H]1OC(C)=O
- inhibition in vivo at 0.5 mg/kg [1]: < 60%
- inhibition in vivo at 1 mg/kg [2]: > 25%
- IC50 [3]: 0.5 nM

Structure (SMILES): CC/N=C/C1=C(O)O[C@H](COC)[C@@]2(C)C1=C(O)C(=O)C1=C2[C@H](OC(C)=O)C[C@]2(C)C(=O)CC[C@@H]12
- IC50 [3]: > 500 nM

Structure (SMILES): COC[C@H]1OC(=O)c2c(C)oc3c2[C@@]1(C)C1=C(C3=O)[C@@H]2CCC(=O)[C@@]2(C)C[C@H]1OC(C)=O
- IC50 [3]: > 500 nM

Structure (SMILES): COC[C@H]1OC(=O)c2coc3c2[C@@]1(C)C1=C(C3=O)[C@@H]2CC=C(OC(C)=O)[C@@]2(C)C[C@H]1OC(C)=O
- IC50 [3]: 59 nM

Structure (SMILES): CCC/N=C\C1=C(O)O[C@H](COC)[C@@]2(C)C1=C(O)C(=O)C1=C2[C@H](OC(C)=O)C[C@]2(C)C(=O)CC[C@@H]12
- IC50 [3]: > 500 nM

Structure (SMILES): CCN(/C=C1\C(=O)O[C@H](COC)[C@@]2(C)C1=C(O)C(=O)C1=C2[C@H](OC(C)=O)C[C@]2(C)C(=O)CC[C@@H]12)CC
- inhibition in vivo at 10 mg/kg [4]: > 25%
- inhibition in vivo at 5 mg/kg [5]: 79%
- IC50 [6]: 80 nM

Structure (SMILES): COC[C@H]1OC(=O)C2=CCOC3=C2[C@@]1(C)C1=C(C3=O)[C@@H]2CCC(=O)[C@@]2(C)C[C@H]1OC(C)=O
- IC50 [3]: 271 nM

Structure (SMILES): COC[C@H]1OC(=O)C23CC2COC2=C3[C@@]1(C)C1=C(C2=O)[C@@H]2CCC(=O)[C@@]2(C)C[C@H]1OC(C)=O (stereo partly specified)
- IC50 [3]: > 500 nM

Structure (SMILES): COC[C@H]1OC(=O)c2coc3c2[C@@]1(C)C1=C(C3=O)[C@@H]2CCC(=O)[C@@]2(C)C[C@H]1OC(C)=O [WORTMANNIN]
- inhibition in vivo at 0.75 mg/kg [7]: < 60%
- inhibition in vivo at 1.5 mg/kg [8]: > 25%
- inhibition in vivo at 0.75 mg/kg [9]: < 60%
- inhibition in vivo at 1.5 mg/kg [10]: > 25%
- inhibition in vivo at 0.75 mg/kg [11]: < 60%
- inhibition in vivo at 1.5 mg/kg [12]: > 25%
- inhibition in vivo at 2.5 mg/kg [13]: > 25%
- inhibition in vivo at 0.75 mg/kg [14]: < 60%
- inhibition in vivo at 1.5 mg/kg [15]: > 25%
- inhibition in vivo at 0.75 mg/kg [16]: < 60%
- inhibition in vivo at 1.5 mg/kg [17]: > 25%
- Inhibition [18]: <60% and >25%
- IC50 [3]: 4.2 nM
- inhibition in vivo at 0.75 mg/kg [19]: < 60%
- inhibition in vivo at 0.75 mg/kg [20]: < 60%
- inhibition in vivo at 1.5 mg/kg [21]: > 25%
- inhibition in vivo at 0.75 mg/kg [22]: > 25%
- inhibition in vivo at 0.75 mg/kg [23]: < 60%
- inhibition in vivo at 1.5 mg/kg [24]: > 25%
- inhibition in vivo at 1.5 mg/kg [25]: > 25%
- inhibition in vivo at 0.75 mg/kg [26]: 79%
- inhibition in vivo at 1.5 mg/kg [27]: > 25%
- inhibition in vivo at 0.75 mg/kg [28]: < 60%
- inhibition in vivo at 1.5 mg/kg [29]: > 25%
- inhibition in vivo at 0.38 mg/kg [30]: > 25%
- inhibition in vivo at 0.75 mg/kg [31]: < 60%
- inhibition in vivo at 1.5 mg/kg [32]: > 25%
- inhibition in vivo at 0.38 mg/kg [33]: < 60%
- inhibition in vivo at 0.75 mg/kg [34]: > 25%
- inhibition in vivo at 0.75 mg/kg [35]: < 60%
- inhibition in vivo at 0.75 mg/kg [36]: < 60%
- inhibition in vivo at 1.5 mg/kg [37]: > 25%
- inhibition in vivo at 1.5 mg/kg [38]: > 25%
- inhibition in vivo at 1.25 mg/kg [39]: 79%
